Measurements: ChEMBL document CHEMBL4725340, “New coumarin-benzotriazole based hybrid molecules as inhibitors of acetylcholinesterase and amyloid aggregation” (Bioorg Med Chem Lett, 2020)
Activity calls are given as the source filed them. No cut-off for these calls is given here.

Columns and labels:
Acetylcholinesterase [1] = target: T1, Acetylcholinesterase (Electrophorus electricus, UniProt O42275); experiment: Inhibition of electric eel AChE by Ellman's method
Cholinesterase = Cholinesterase (Equus caballus, UniProt P81908); experiment: Inhibition of equine serum BuChE by Ellman's method
How it was run: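 Ellman's method with equine serum BuChE, run as for AChE; triplicate experiments; IC50 (50% inhibitory concentration) as mean ± SD of three independent experiments.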

[2] = target: Amyloid-beta precursor protein (Homo sapiens) (UniProt P05067); experiment: Inhibition of copper-induced amyloid beta (1 to 42) (unknown origin) aggregation at 50 uM by thioflavin T based fluorescence assay relative to control
How it was run: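 Thioflavin T fluorescence assay of copper-mediated Aβ1-42 aggregation; test sample at 50 μM; curcumin as reference anti-amyloidogenic agent; percentage inhibition of aggregation estimated.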

SH-SY5Y = experiment: Cytotoxicity against human SH-SY5Y cells at 0.001 to 100 uM after 24 hrs by MTT assay
Acetylcholinesterase [3] = target: T1, Acetylcholinesterase; experiment: Mixed type inhibition of electric eel AChE assessed as inhibition constant using varying levels of acetylthiocholine as substrate by reciprocal Lineweaver-Burk plot analysis
How it was run: (§1)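 Kinetics with electric eel AChE (Ellman's method): no inhibitor plus three inhibitor concentrations, substrate varied over […] (so in the source); double-reciprocal Lineweaver-Burk plots overlaid; slope/intercept changes and intersection quadrant used to assign inhibition type; Ki calculated from the plots.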

[4] = target: Acetylcholinesterase (Electrophorus electricus) (UniProt O42275); experiment: Mixed type inhibition of electric eel AChE assessed as decrease in Vmax by reciprocal Lineweaver-Burk plot analysis; how it was run: as §1
[5] = target: Acetylcholinesterase (Electrophorus electricus) (UniProt O42275); experiment: Mixed type inhibition of electric eel AChE assessed as increase in Km by reciprocal Lineweaver-Burk plot analysis; how it was run: as §1
[6] = target: Cholinesterase (Equus caballus) (UniProt P81908); experiment: Inhibition of equine serum BuChE at 50 to 100 uM by Ellman's method; conditions: dose microM 50-100
How it was run: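 Equine serum BuChE by Ellman's method, with the test compound at two additional single concentrations, 50 and 100 μM; inhibition read at each.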

[7] = Metal chelating activity assessed as compound-Cu2+ complex formation by measuring blue shift in absorption intensity at 5 uM by UV spectra analysis
[8] = Metal chelating activity assessed as compound-Fe2+ complex formation by measuring blue shift in absorption intensity at 5 uM by UV spectra analysis
[9] = Metal chelating activity assessed as compound-Zn2+ complex formation by measuring blue shift in absorption intensity at 5 uM by UV spectra analysis
[10] = Metal chelating activity assessed as formation of Cu2+-compound complex stoichiometry ratio of 2:1 at 5 uM in presence of CuCl2 by UV spectra analysis
DNA [11] = experiment: Protection against Fenton reagent-induced Escherichia coli plasmid pBR322 DNA cleavage assessed as reduction in supercoiled circular DNA(1) form to open circular DNA(2) at 0.2 to 1 mM; type: nucleic-acid assay; conditions: dose mM 0.2-1
DNA [12] = experiment: Protection against Fenton reagent-induced Escherichia coli plasmid pBR322 DNA cleavage assessed as reduction in supercoiled circular DNA(1) form to linear circular DNA(3) at 0.2 to 1 mM; type: nucleic-acid assay; conditions: dose mM 0.2-1
[13] = Metal chelating activity assessed as compound-Mg2+ complex formation by measuring blue shift in absorption intensity at 5 uM by UV spectra analysis

Chain of Cholinesterase (P81908 whole entry): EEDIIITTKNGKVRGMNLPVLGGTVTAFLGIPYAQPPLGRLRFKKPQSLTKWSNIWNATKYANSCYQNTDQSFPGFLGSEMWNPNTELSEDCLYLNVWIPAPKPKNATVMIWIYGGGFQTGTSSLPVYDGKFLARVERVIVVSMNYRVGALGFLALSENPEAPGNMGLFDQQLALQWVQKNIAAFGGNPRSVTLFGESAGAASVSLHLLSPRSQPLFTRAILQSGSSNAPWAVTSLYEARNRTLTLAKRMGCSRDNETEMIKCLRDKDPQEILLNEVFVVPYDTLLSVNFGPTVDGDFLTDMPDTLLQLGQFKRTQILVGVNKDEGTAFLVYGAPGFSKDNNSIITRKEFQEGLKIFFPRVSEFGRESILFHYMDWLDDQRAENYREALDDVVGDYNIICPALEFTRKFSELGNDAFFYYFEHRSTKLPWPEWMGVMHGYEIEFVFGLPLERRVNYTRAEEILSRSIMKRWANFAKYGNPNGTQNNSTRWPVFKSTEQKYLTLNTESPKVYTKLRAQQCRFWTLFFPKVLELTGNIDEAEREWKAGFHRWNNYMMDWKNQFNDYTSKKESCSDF
T1 sequence (O42275 whole entry): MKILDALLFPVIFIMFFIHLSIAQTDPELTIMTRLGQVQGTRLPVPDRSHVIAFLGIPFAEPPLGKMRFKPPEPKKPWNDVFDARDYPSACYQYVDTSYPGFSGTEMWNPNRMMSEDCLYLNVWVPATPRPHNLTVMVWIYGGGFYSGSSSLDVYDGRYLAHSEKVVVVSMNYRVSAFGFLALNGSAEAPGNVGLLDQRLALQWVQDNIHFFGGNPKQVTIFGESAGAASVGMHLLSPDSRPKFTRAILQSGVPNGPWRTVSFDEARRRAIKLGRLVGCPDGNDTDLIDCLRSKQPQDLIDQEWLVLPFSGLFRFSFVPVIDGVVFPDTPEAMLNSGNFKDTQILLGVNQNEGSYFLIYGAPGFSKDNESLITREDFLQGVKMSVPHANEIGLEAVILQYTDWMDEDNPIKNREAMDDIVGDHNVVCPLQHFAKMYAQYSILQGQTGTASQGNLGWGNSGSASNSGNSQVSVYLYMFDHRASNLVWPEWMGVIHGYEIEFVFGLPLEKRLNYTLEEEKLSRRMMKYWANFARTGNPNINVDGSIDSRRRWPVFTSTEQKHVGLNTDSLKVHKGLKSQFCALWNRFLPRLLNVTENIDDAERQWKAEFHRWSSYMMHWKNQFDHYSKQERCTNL
Chain of Amyloid-beta precursor protein (Homo sapiens) (P05067 whole entry): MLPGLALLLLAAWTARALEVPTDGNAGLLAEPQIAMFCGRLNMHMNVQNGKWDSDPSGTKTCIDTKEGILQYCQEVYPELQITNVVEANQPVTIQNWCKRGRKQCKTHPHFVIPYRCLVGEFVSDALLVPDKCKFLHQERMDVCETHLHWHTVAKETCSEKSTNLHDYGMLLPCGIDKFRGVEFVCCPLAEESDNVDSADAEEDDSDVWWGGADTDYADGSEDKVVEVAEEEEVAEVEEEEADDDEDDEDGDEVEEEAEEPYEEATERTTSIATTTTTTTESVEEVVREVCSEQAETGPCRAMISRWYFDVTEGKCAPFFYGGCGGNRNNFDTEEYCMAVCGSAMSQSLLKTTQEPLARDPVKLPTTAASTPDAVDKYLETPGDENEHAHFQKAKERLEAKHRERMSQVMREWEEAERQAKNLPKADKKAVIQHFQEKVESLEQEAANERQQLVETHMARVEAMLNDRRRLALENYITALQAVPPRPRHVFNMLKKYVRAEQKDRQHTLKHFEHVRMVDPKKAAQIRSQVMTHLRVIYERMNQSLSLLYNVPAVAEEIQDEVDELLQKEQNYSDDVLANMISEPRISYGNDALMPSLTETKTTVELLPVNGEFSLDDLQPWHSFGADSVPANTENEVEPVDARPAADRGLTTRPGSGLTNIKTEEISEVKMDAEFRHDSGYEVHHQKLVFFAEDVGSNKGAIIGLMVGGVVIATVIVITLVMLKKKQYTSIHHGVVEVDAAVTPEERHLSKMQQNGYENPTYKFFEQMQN
Chain of Acetylcholinesterase (Electrophorus electricus) (O42275 24-633 limits assumed): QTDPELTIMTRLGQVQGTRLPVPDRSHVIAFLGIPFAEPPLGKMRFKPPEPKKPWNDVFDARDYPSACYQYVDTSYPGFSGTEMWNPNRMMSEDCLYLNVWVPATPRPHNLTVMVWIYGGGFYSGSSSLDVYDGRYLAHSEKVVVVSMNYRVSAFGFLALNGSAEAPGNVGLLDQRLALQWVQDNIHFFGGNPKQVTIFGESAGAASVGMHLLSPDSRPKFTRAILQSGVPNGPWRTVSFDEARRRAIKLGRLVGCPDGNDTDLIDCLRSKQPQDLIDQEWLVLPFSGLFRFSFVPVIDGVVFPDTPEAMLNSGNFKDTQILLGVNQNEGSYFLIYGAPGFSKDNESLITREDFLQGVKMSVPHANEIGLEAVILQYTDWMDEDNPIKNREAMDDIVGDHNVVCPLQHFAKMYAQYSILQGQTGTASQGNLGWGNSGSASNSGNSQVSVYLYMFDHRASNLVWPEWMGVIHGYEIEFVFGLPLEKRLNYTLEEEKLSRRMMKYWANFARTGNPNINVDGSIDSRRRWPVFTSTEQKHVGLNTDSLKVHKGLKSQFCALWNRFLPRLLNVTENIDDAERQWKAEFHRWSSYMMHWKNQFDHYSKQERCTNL
Chain of Cholinesterase (Equus caballus) (P81908 whole entry): as the sequence (P81908 whole entry) above

Compound | IC50 (Acetylcholinesterase [1]) [nM] | IC50 (Cholinesterase) [µM] | inhibition [2] [%] | other results
O=c1cc(OCCCCn2cc(COn3nnc4ccccc43)nn2)c2ccccc2o1 | 3230 | ≥ 10 | < 10 | 
O=c1ccc2ccc(OCCCn3cc(Cn4nnc5ccccc54)nn3)cc2o1 | 2920 | ≥ 10 | 15.9 | 
O=c1cc(OCCCCn2cc(Cn3nnc4ccccc43)nn2)c2ccccc2o1 | 234 | ≥ 10 | 22.4 | 
O=c1cc(OCCCn2cc(Cn3nc4ccccc4n3)nn2)c2ccccc2o1 | 1670 | ≥ 10 | < 10 | 
COc1cc2c(cc1OC)C(=O)C(CC1CCN(Cc3ccccc3)CC1)C2 (stereo not drawn) [DONEPEZIL] |  |  |  | Activity (SH-SY5Y): Non-Toxic
O=c1ccc2ccc(OCCCCn3cc(COn4nnc5ccccc54)nn3)cc2o1 | ≥ 10000 | ≥ 10 | < 10 | 
O=c1cc(OCCCn2cc(Cn3nnc4ccccc43)nn2)c2ccccc2o1 | 59 | ≥ 10 | 34.3 | Ki (Acetylcholinesterase [3]): 0.0417 nM; inhibition [4]: Active; inhibition [5]: Active; inhibition [6]: Active; Activity [7]: Active; Activity [8]: Active; Activity [9]: Active; Activity [10]: Active; Activity (DNA [11]): Active; Activity (DNA [12]): Active; Activity (SH-SY5Y): Non-Toxic; Activity [13]: inactive
O=c1ccc2ccc(OCCCCCCn3cc(COn4nnc5ccccc54)nn3)cc2o1 | ≥ 10000 | ≥ 10 | < 10 | 
O=c1ccc2ccc(OCCCCCn3cc(Cn4nc5ccccc5n4)nn3)cc2o1 | ≥ 10000 | ≥ 10 | < 10 | 
O=c1cc(OCCCCCCn2cc(COn3nnc4ccccc43)nn2)c2ccccc2o1 | ≥ 10000 | ≥ 10 | < 10 | 
O=c1ccc2ccc(OCCCCCn3cc(COn4nnc5ccccc54)nn3)cc2o1 | ≥ 10000 | ≥ 10 | < 10 | 
O=c1cc(OCCCCCn2cc(Cn3nnc4ccccc43)nn2)c2ccccc2o1 | 1140 | ≥ 10 | 11.4 | 
O=c1cc(OCCCn2cc(COn3nnc4ccccc43)nn2)c2ccccc2o1 | 1320 | ≥ 10 | < 10 | 
O=c1ccc2ccc(OCCCn3cc(COn4nnc5ccccc54)nn3)cc2o1 | 1980 | ≥ 10 | < 10 | 
O=c1ccc2ccc(OCCCn3cc(Cn4nc5ccccc5n4)nn3)cc2o1 | 1160 | ≥ 10 | < 10 | 
O=c1cc(OCCn2cc(Cn3nnc4ccccc43)nn2)c2ccccc2o1 | 97 | ≥ 10 | 36.7 | 

Compound | IC50 (Acetylcholinesterase [1]) [nM] | IC50 (Cholinesterase) [µM] | inhibition [2] [%] | other results
O=c1ccc2ccc(OCCCCCCn3cc(Cn4nc5ccccc5n4)nn3)cc2o1 | ≥ 10000 | ≥ 10 | < 10 | 
O=c1cc(OCCn2cc(COn3nnc4ccccc43)nn2)c2ccccc2o1 | 4320 | ≥ 10 | 16.2 | 
O=c1ccc2ccc(OCCCCn3cc(Cn4nc5ccccc5n4)nn3)cc2o1 | 5440 | ≥ 10 | < 10 | 
O=c1ccc2ccc(OCCCCCn3cc(Cn4nnc5ccccc54)nn3)cc2o1 | 5430 | ≥ 10 | < 10 | 
O=c1cc(OCCCCCCn2cc(Cn3nnc4ccccc43)nn2)c2ccccc2o1 | 5420 | ≥ 10 | < 10 | 
O=c1cc(OCCn2cc(Cn3nc4ccccc4n3)nn2)c2ccccc2o1 | 1890 | ≥ 10 | < 10 | 
O=c1ccc2ccc(OCCCCCCn3cc(Cn4nnc5ccccc54)nn3)cc2o1 | ≥ 10000 | ≥ 10 | < 10 | 
O=c1ccc2ccc(OCCCCn3cc(Cn4nnc5ccccc54)nn3)cc2o1 | 4330 | ≥ 10 | 11.4 | 
O=c1cc(OCCCCCn2cc(Cn3nc4ccccc4n3)nn2)c2ccccc2o1 | 4810 | ≥ 10 | < 10 | 
O=c1cc(OCCCCCn2cc(COn3nnc4ccccc43)nn2)c2ccccc2o1 | ≥ 10000 | ≥ 10 | < 10 | 
O=c1ccc2ccc(OCCn3cc(Cn4nnc5ccccc54)nn3)cc2o1 | 2110 | ≥ 10 | 29.4 | 
O=c1cc(OCCCCn2cc(Cn3nc4ccccc4n3)nn2)c2ccccc2o1 | 2090 | ≥ 10 | < 10 | 
O=c1ccc2ccc(OCCn3cc(Cn4nc5ccccc5n4)nn3)cc2o1 | 1180 | ≥ 10 | < 10 | 
O=c1ccc2ccc(OCCn3cc(COn4nnc5ccccc54)nn3)cc2o1 | 2010 | ≥ 10 | 11.4 | 
O=c1cc(OCCCCCCn2cc(Cn3nc4ccccc4n3)nn2)c2ccccc2o1 | 6230 | ≥ 10 | < 10 | 
